Where two headings read alike, the source gives them in different places.
Legend:
[1] = [L] = 10 μmol L^−1, [Fe^III] = 1 μmol L^−1; cited from earlier work
Siderocalin (Scn) [2] = biological target: T1, Siderocalin (Scn) (Homo sapiens, UniProt P80188); details: cited from earlier work
Siderocalin (Scn) [3] = biological target: T1, Siderocalin (Scn); test: Fluorescence quenching binding assay of Scn; details: for Kd: 100 nM Scn, TBS pH 7.4, 5% DMSO
In short: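 Recombinant Scn, 100 nM in TBS pH 7.4 with 32 μg/mL ubiquitin and 5% DMSO, was titrated with 2–10 equivalents of substrate. Tryptophan quenching was read at excitation 281 nm and emission 340 nm, corrected for dilution. Metal complexes were formed in situ from a DMSO ligand stock plus 1 eq. metal salt, equilibrated 1 h, and used as a 6 μM working solution. Apo ligands were prepared without metal. Kd came from a one-site nonlinear least-squares fit.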

T1 sequence (P80188 21-198): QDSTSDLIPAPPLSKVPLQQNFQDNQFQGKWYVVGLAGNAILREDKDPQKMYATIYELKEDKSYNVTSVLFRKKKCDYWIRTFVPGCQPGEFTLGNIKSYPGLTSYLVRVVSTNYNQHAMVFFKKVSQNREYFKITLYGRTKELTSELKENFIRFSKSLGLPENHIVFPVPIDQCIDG

## O=C(N[C@H]1COC(=O)[C@@H](NC(=O)c2cccc(O)c2O)COC(=O)[C@@H](NC(=O)c2cccc(O)c2O)COC1=O)c1cccc(O)c1O [enterobactin]
[1]
  pM value (pM = -log[Fe^III]): 35.3
Siderocalin (Scn) [2]; apo siderophore
  Binding by Scn in words: bound with high affinity
Siderocalin (Scn) [2]; natural siderophores
  Binding by Scn in words: sequestered

## O=C(CC(O)(CC(=O)NCCCCNCCCNC(=O)c1ccc(O)c(O)c1)C(=O)O)NCCCCNCCCNC(=O)c1ccc(O)c(O)c1 [petrobactin]
Siderocalin (Scn) [2]
  Binding by Scn in words: not bound

## O=C(NCCN(CCNC(=O)c1cccc(=O)n1O)CCNC(=O)c1cccc(=O)n1O)c1cccc(=O)n1O [tren(1,2-HOPO)3]
Siderocalin (Scn) [3]; Fe^III complex
  Kd: > 600 nM
Siderocalin (Scn) [3]; V^IV complex
  Kd: 300 ± 30 nM
Siderocalin (Scn) [3]; apo ligand, pH 7.4
  Scn affinity in words: micromolar affinity range
Siderocalin (Scn) [3]; no metal (apo ligand)
  Kd: 250 ± 30 nM

## Cn1ccc(C(=O)NCCN(CCNC(=O)c2cccc(O)c2O)CCNC(=O)c2cccc(O)c2O)c(O)c1=O [trenCAM2(Me-3,2-HOPO), tren(CAM)2(Me-3,2-HOPO)]
Siderocalin (Scn) [3]; Fe^III complex
  Kd: 120 ± 10 nM

## O=C(NCCN(CCNC(=O)c1cccc(=O)n1O)CCNC(=O)c1cccc(=O)n1O)c1cccc(O)c1O [trenCAM(1,2-HOPO)2, tren(CAM)(1,2-HOPO)2]
Siderocalin (Scn) [3]; Fe^III complex
  Kd: 43 ± 2 nM
Siderocalin (Scn) [3]; V^IV complex
  Kd: 220 ± 70 nM
Siderocalin (Scn) [3]; no metal (apo ligand)
  Kd: 140 ± 10 nM

## Cn1ccc(C(=O)NCCN(CCNC(=O)c2ccn(C)c(=O)c2O)CCNC(=O)c2ccn(C)c(=O)c2O)c(O)c1=O [tren(Me-3,2-HOPO)3]
Siderocalin (Scn) [3]; Fe^III complex
  Kd: > 600 nM

## CC(=O)N(O)CCCC[C@H](NC(=O)CC(O)(CC(=O)N[C@@H](CCCCN(O)C(C)=O)C(=O)O)C(=O)O)C(=O)O [aerobactin]
Siderocalin (Scn) [2]; natural siderophores
  Binding by Scn in words: not bound

## O=C(N[C@H]1COC(=O)[C@@H](NC(=O)c2cc([C@@H]3O[C@H](CO)[C@@H](O)[C@H](O)[C@H]3O)cc(O)c2O)COC(=O)[C@@H](NC(=O)c2cc([C@@H]3O[C@H](CO)[C@@H](O)[C@H](O)[C@H]3O)cc(O)c2O)COC1=O)c1cccc(O)c1O [salmochelin-S4]
Siderocalin (Scn) [2]; natural siderophores
  Binding by Scn in words: not bound

## CC(=O)N(O)CCCCCNC(=O)CCC(=O)N(O)CCCCCNC(=O)CCC(=O)N(O)CCCCCN [desferrioxamine B]
[1]
  pM value (pM = -log[Fe^III]): 26.6

## O=C(NCCN(CCNC(=O)c1cccc(O)c1O)CCNC(=O)c1cccc(=O)n1O)c1cccc(O)c1O [trenCAM2(1,2-HOPO), tren(CAM)2(1,2-HOPO)]
Siderocalin (Scn) [3]; Fe^III complex
  Kd: 0.8 ± 0.3 nM
Siderocalin (Scn) [3]; V^IV complex
  Kd: 40 ± 9 nM
Siderocalin (Scn) [3]; no metal (apo ligand)
  Kd: 1.4 ± 0.3 nM

## O=C1CCC(=O)N(O)CCC(O)CNC(=O)CCC(=O)N(O)CCC(O)CN1 (centres unmarked) [alcaligin]
Siderocalin (Scn) [2]; natural siderophores
  Binding by Scn in words: not bound

## C[C@H]1OC(=O)[C@@H](NC(=O)CNC(=O)c2cccc(O)c2O)[C@@H](C)OC(=O)[C@@H](NC(=O)CNC(=O)c2cccc(O)c2O)[C@@H](C)OC(=O)[C@H]1NC(=O)CNC(=O)c1cccc(O)c1O [bacillibactin]
Siderocalin (Scn) [2]; apo siderophore
  Binding by Scn in words: bound with high affinity
Siderocalin (Scn) [2]; natural siderophores
  Binding by Scn in words: sequestered

## O=C(NCCN(CCNC(=O)c1cccc(O)c1O)CCNC(=O)c1cccc(O)c1O)c1cccc(O)c1O [trenCAM3, tren(CAM)3]
Siderocalin (Scn) [3]; V^IV complex
  Kd: 1.3 ± 0.3 nM
Siderocalin (Scn) [3]; no metal (apo ligand)
  Kd: 1.2 ± 0.2 nM
Siderocalin (Scn) [2]; Fe^III complex
  Kd: 0.3 ± 0.1 nM

## Cn1ccc(C(=O)NCCN(CCNC(=O)c2cccc(O)c2O)CCNC(=O)c2ccn(C)c(=O)c2O)c(O)c1=O [trenCAM(Me-3,2-HOPO)2, tren(CAM)(Me-3,2-HOPO)2]
Siderocalin (Scn) [3]; Fe^III complex
  Kd: 150 ± 20 nM

— publication PMC2778733 (Journal of the American Chemical Society, 2008)
